Reference: ChEMBL document CHEMBL3124784, “Synthesis, in vitro antiplasmodial activity and cytotoxicity of a series of artemisinin-triazine hybrids and hybrid-dimers” (Eur J Med Chem, 2014)

Columns and labels:
[1] = Selectivity index, ratio of IC50 for CHO cells to IC50 for asexual erythrocytic stage of chloroquine-sensitive Plasmodium falciparum NF54; type: toxicity, cell-based; conditions: hamster; read-out: Ratio IC50
CHO = experiment: Cytotoxicity against CHO cells after 48 hrs by MTT assay; type: cell-based; conditions: Cricetulus griseus
Plasmodium falciparum [2] = experiment: Potency index, ratio of pyrimethamine IC50 to compound IC50 for asexual erythrocytic stage of chloroquine-sensitive Plasmodium falciparum NF54; type: functional
Plasmodium falciparum [3] = experiment: Antiplasmodial activity against asexual erythrocytic stage of chloroquine-sensitive Plasmodium falciparum NF54 assessed as parasite growth inhibition after 48 hrs by lactate dehydrogenase assay; type: functional, organism-based; conditions: NF54, 48 h
In short: (§1)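 pLDH assay (modified Makler method) on cultured parasites, 48 h exposure. Stocks 20 mg/mL in 100% DMSO, stored at −20 °C, diluted in complete medium on the day of analysis; suspensions tested if not fully dissolved. Two-fold serial dilutions over ten concentrations; references started at 1000 ng/mL. Full dose-response for IC50; triplicate on one occasion.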

Plasmodium falciparum [4] = experiment: Antiplasmodial activity against asexual erythrocytic stage of chloroquine-resistant Plasmodium falciparum Dd2 assessed as parasite growth inhibition after 48 hrs by lactate dehydrogenase assay; type: functional, organism-based; conditions: Dd2, 48 h; in short: as §1
[5] = Resistance index, ratio of IC50 for asexual erythrocytic stage of chloroquine-resistant Plasmodium falciparum Dd2 to IC50 for asexual erythrocytic stage of chloroquine-sensitive Plasmodium falciparum NF54; type: functional
Plasmodium falciparum [6] = experiment: Potency index, ratio of chloroquine IC50 to compound IC50 for asexual erythrocytic stage of chloroquine-sensitive Plasmodium falciparum NF54; type: functional

## C[C@H]1[C@@H](OCCNCCNc2nc(Nc3ccccc3)nc(Nc3ccccc3)n2)O[C@@H]2O[C@@]3(C)CC[C@H]4[C@H](C)CC[C@@H]1[C@@]24OO3.O=C(O)C(=O)O
[1]
  selectivity ratio: 588
CHO
  IC50: 16000 nM
Plasmodium falciparum [2]
  Ratio IC50: <=6000
Plasmodium falciparum [3]
  IC50: 27.2 nM
Plasmodium falciparum [4]
  IC50: 59.1 nM
[5]
  Ratio IC50: 2.2

## COc1ccc(Nc2nc(NCCNCCO[C@H]3O[C@@H]4O[C@@]5(C)CC[C@H]6[C@H](C)CC[C@@H]([C@H]3C)[C@@]46OO5)nc(N3CCCCC3)n2)cc1.O=C(O)C(=O)O
[1]
  selectivity ratio: 105
CHO
  IC50: 3000 nM
Plasmodium falciparum [2]
  Ratio IC50: <=6000
Plasmodium falciparum [3]
  IC50: 28 nM
Plasmodium falciparum [4]
  IC50: 46.3 nM
[5]
  Ratio IC50: 1.7

## COc1ccc(Nc2nc(NCCN(CCO[C@H]3O[C@@H]4O[C@@]5(C)CC[C@H]6[C@H](C)CC[C@@H]([C@H]3C)[C@@]46OO5)CCO[C@H]3O[C@@H]4O[C@@]5(C)CC[C@H]6[C@H](C)CC[C@@H]([C@H]3C)[C@@]46OO5)nc(Nc3ccc(OC)cc3)n2)cc1.O=C(O)C(=O)O
[1]
  selectivity ratio: > 18200
CHO
  IC50: > 100 µg/mL
Plasmodium falciparum [2]
  Ratio IC50: <=6000
Plasmodium falciparum [3]
  IC50: 5.5 nM
Plasmodium falciparum [4]
  IC50: 10.6 nM
Plasmodium falciparum [6]
  Ratio IC50: 2
[5]
  Ratio IC50: 1.9

## COc1ccc(Nc2nc(NCCNCCO[C@H]3O[C@@H]4O[C@@]5(C)CC[C@H]6[C@H](C)CC[C@@H]([C@H]3C)[C@@]46OO5)nc(Nc3ccccc3)n2)cc1.O=C(O)C(=O)O
[1]
  selectivity ratio: > 5050
CHO
  IC50: > 100 µg/mL
Plasmodium falciparum [2]
  Ratio IC50: <=6000
Plasmodium falciparum [3]
  IC50: 19.8 nM
Plasmodium falciparum [4]
  IC50: 28.8 nM
[5]
  Ratio IC50: 1.5

## COc1ccc(Nc2nc(NCCNCCO[C@H]3O[C@@H]4O[C@@]5(C)CC[C@H]6[C@H](C)CC[C@@H]([C@H]3C)[C@@]46OO5)nc(N3CCOCC3)n2)cc1.O=C(O)C(=O)O
[1]
  selectivity ratio: 81
CHO
  IC50: 3100 nM
Plasmodium falciparum [2]
  Ratio IC50: <=6000
Plasmodium falciparum [3]
  IC50: 38.5 nM
Plasmodium falciparum [4]
  IC50: 57.4 nM
[5]
  Ratio IC50: 1.5

## C[C@H]1[C@H](OC(=O)CCC(=O)O)O[C@@H]2O[C@@]3(C)CC[C@H]4[C@H](C)CC[C@@H]1[C@@]24OO3 [ARTESUNATE]
Plasmodium falciparum [3]
  IC50: < 5.2 nM
Plasmodium falciparum [4]
  IC50: 8.1 nM

## COc1ccc(Nc2nc(NCCNCCO[C@H]3O[C@@H]4O[C@@]5(C)CC[C@H]6[C@H](C)CC[C@@H]([C@H]3C)[C@@]46OO5)nc(NCCN(C(C)C)C(C)C)n2)cc1.O=C(O)C(=O)O
[1]
  selectivity ratio: 23
CHO
  IC50: 900 nM
Plasmodium falciparum [2]
  Ratio IC50: <=6000
Plasmodium falciparum [3]
  IC50: 39.1 nM
Plasmodium falciparum [4]
  IC50: 74.7 nM
[5]
  Ratio IC50: 1.9

## C[C@H]1[C@@H](OCCNCCNc2nc(N3CCOCC3)nc(N3CCOCC3)n2)O[C@@H]2O[C@@]3(C)CC[C@H]4[C@H](C)CC[C@@H]1[C@@]24OO3.O=C(O)C(=O)O
[1]
  selectivity ratio: 160
CHO
  IC50: 3100 nM
Plasmodium falciparum [2]
  Ratio IC50: <=6000
Plasmodium falciparum [3]
  IC50: 19.3 nM
Plasmodium falciparum [4]
  IC50: 85 nM
[5]
  Ratio IC50: 4.4

## CCc1nc(N)nc(N)c1-c1ccc(Cl)cc1 [PYRIMETHAMINE]
CHO
  IC50: 271000 nM
Plasmodium falciparum [3]
  IC50: 33000 nM
Plasmodium falciparum [4]
  IC50: 60700 nM

## C[C@H]1[C@@H](OCCN(CCNc2nc(Nc3ccccc3)nc(N3CCOCC3)n2)CCO[C@H]2O[C@@H]3O[C@@]4(C)CC[C@H]5[C@H](C)CC[C@@H]([C@H]2C)[C@@]35OO4)O[C@@H]2O[C@@]3(C)CC[C@H]4[C@H](C)CC[C@@H]1[C@@]24OO3.O=C(O)C(=O)O
[1]
  selectivity ratio: > 13500
CHO
  IC50: > 100 µg/mL
Plasmodium falciparum [2]
  Ratio IC50: <=6000
Plasmodium falciparum [3]
  IC50: 7.9 nM
Plasmodium falciparum [4]
  IC50: 10.2 nM
[5]
  Ratio IC50: 1.3

## COc1ccc(Nc2nc(NCCN(CCO[C@H]3O[C@@H]4O[C@@]5(C)CC[C@H]6[C@H](C)CC[C@@H]([C@H]3C)[C@@]46OO5)CCO[C@H]3O[C@@H]4O[C@@]5(C)CC[C@H]6[C@H](C)CC[C@@H]([C@H]3C)[C@@]46OO5)nc(NCCN(C(C)C)C(C)C)n2)cc1.O=C(O)C(=O)O
[1]
  selectivity ratio: > 3080
CHO
  IC50: > 100 µg/mL
Plasmodium falciparum [2]
  Ratio IC50: <=6000
Plasmodium falciparum [3]
  IC50: 31.8 nM
Plasmodium falciparum [4]
  IC50: 33.1 nM
[5]
  Ratio IC50: 1

## COc1ccc(Nc2nc(NCCN(CCO[C@H]3O[C@@H]4O[C@@]5(C)CC[C@H]6[C@H](C)CC[C@@H]([C@H]3C)[C@@]46OO5)CCO[C@H]3O[C@@H]4O[C@@]5(C)CC[C@H]6[C@H](C)CC[C@@H]([C@H]3C)[C@@]46OO5)nc(N3CCOCC3)n2)cc1.O=C(O)C(=O)O
[1]
  selectivity ratio: 35
CHO
  IC50: 900 nM
Plasmodium falciparum [2]
  Ratio IC50: <=6000
Plasmodium falciparum [3]
  IC50: 25.8 nM
Plasmodium falciparum [4]
  IC50: 35.9 nM
[5]
  Ratio IC50: 1.4

## C[C@H]1[C@@H](O)O[C@@H]2O[C@@]3(C)CC[C@H]4[C@H](C)CC[C@@H]1[C@@]24OO3 [ARTENIMOL]
[1]
  selectivity ratio: 162000
CHO
  IC50: 148000 nM
Plasmodium falciparum [3]
  IC50: 0.9 nM
Plasmodium falciparum [4]
  IC50: 8.8 nM
[5]
  Ratio IC50: 9.7

## C[C@H]1[C@@H](OCCN(CCNc2nc(Nc3ccccc3)nc(Nc3ccccc3)n2)CCO[C@H]2O[C@@H]3O[C@@]4(C)CC[C@H]5[C@H](C)CC[C@@H]([C@H]2C)[C@@]35OO4)O[C@@H]2O[C@@]3(C)CC[C@H]4[C@H](C)CC[C@@H]1[C@@]24OO3.O=C(O)C(=O)O
[1]
  selectivity ratio: 54
CHO
  IC50: 700 nM
Plasmodium falciparum [2]
  Ratio IC50: <=6000
Plasmodium falciparum [3]
  IC50: 12.9 nM
Plasmodium falciparum [4]
  IC50: 10.3 nM
[5]
  Ratio IC50: 0.8

## CC[C@H]1CN2CCc3cc(OC)c(OC)cc3[C@@H]2C[C@@H]1C[C@H]1NCCc2cc(OC)c(OC)cc21 [EMETINE]
CHO
  IC50: 100 nM

## C[C@H]1[C@@H](OCCNCCNc2nc(N3CCCCC3)nc(N3CCCCC3)n2)O[C@@H]2O[C@@]3(C)CC[C@H]4[C@H](C)CC[C@@H]1[C@@]24OO3.O=C(O)C(=O)O
[1]
  selectivity ratio: 150
CHO
  IC50: 3100 nM
Plasmodium falciparum [2]
  Ratio IC50: <=6000
Plasmodium falciparum [3]
  IC50: 20.6 nM
Plasmodium falciparum [4]
  IC50: 47.5 nM
[5]
  Ratio IC50: 2.3

## COc1ccc(Nc2nc(NCCN(CCO[C@H]3O[C@@H]4O[C@@]5(C)CC[C@H]6[C@H](C)CC[C@@H]([C@H]3C)[C@@]46OO5)CCO[C@H]3O[C@@H]4O[C@@]5(C)CC[C@H]6[C@H](C)CC[C@@H]([C@H]3C)[C@@]46OO5)nc(N3CCCCC3)n2)cc1.O=C(O)C(=O)O
[1]
  selectivity ratio: 1470
CHO
  IC50: 17000 nM
Plasmodium falciparum [2]
  Ratio IC50: <=6000
Plasmodium falciparum [3]
  IC50: 11.6 nM
Plasmodium falciparum [4]
  IC50: 13.6 nM
[5]
  Ratio IC50: 1.2
